Measurements published in ChEMBL document CHEMBL1240314, “Small-molecule inhibitor of p53 binding to mitochondria protects mice from gamma radiation” (2006).
Activity calls are given as the source filed them. No cut-off for these calls is given here.

Legend:
[1] = target: Cellular tumor antigen p53 (Homo sapiens) (UniProt P04637); test: Binding affinity to p53 assessed as reduction in mitochondrial-bound p53 level at 10 uM
Summary of the method: (§1)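 Cell-free reconstitution: freshly isolated HeLa or Saos-2 mitochondria (40 mg as printed) incubated 1 h at 37 °C with purified baculoviral human wild-type p53 (60 ng) plus compound in MS buffer with CaCl2; mitochondria pelleted, washed three times, p53 cosedimentation by western blot, mt-Hsp75 loading control.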

[2] = target: Cellular tumor antigen p53 (Homo sapiens) (UniProt P04637); test: Binding affinity to p53 assessed as reduction in mitochondrial-bound p53 level at 25 uM; summary of the method: as §1
[3] = target: Cellular tumor antigen p53 (Homo sapiens) (UniProt P04637); test: Binding affinity to p53 assessed as reduction in mitochondrial-bound p53 level at 50 uM; summary of the method: as §1
[4] = target: Cellular tumor antigen p53 (Homo sapiens) (UniProt P04637); test: Binding affinity to p53 transfected in human […] cells assessed as reduction in p53 bound-Bcl-2 at 15 uM after 48 hrs; format: cell-based; conditions: HEK293
Summary of the method: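 293T cells cotransfected with Flag-tagged wild-type Bcl-xL or Bcl-2 plus wild-type p53 plasmid; compound 15 mM (so in the source) applied 24 h after transfection; lysates (1 mg protein) immunoprecipitated with anti-Flag M2 gel, bound p53 detected with HRP-conjugated DO-1.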

[5] = Antiapoptotic activity against gamma irradiation-induced apoptosis in mouse thymocyte assessed as cytosolic Cyt c concentration at 20 uM; format: functional, cell-based
Summary of the method: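 Thymocytes (20 × 10^6) from 5-week-old C57Bl/6J mice irradiated with 10 Gy gamma, with or without compound ([…] as printed); cytosolic fractions isolated 5 h after irradiation and probed for cytochrome c by western blot.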

[6] = target: Cellular tumor antigen p53 (Homo sapiens) (UniProt P04637); test: Inhibition of p53-dependent transactivation of p21 in gamma-stimulated human ConA cells; format: cell-based
Summary of the method: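 ConA cells given 10 µM test agent and 10 Gy gamma irradiation. Protein extracts taken 6 h post-irradiation and p21 detected by immunoblotting.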

NCI-H1299 = test: Antiapoptotic activity against staurosporine-induced cell death in human H1299 cells assessed as cell survival at 10 uM after 24 hrs by methylene blue assay; format: functional, cell-based
WI-38 = test: Antiapoptotic activity against TNF-alpha induced apoptosis in human WI38 cells assessed as cell survival at 0.1 uM to 10 uM after 24 hrs by methylene blue assay in presence of 0.5 ug/ml cycloheximidine; format: functional, cell-based
Fibroblast = test: Antiapoptotic activity against TNF-alpha induced apoptosis in mouse fibroblast assessed as cell survival at 0.1 uM to 10 uM by methylene blue assay in presence of 0.5 ug/ml cycloheximidine after 24 hrs; format: functional, cell-based
[7] = target: Cellular tumor antigen p53 (Homo sapiens) (UniProt P04637); test: Inhibition of p53-mediated apoptosis in human WI38 cells assessed as cell survival at 10 uM after 24 hrs by methylene blue assay; format: cell-based; conditions: WI-38
Mus musculus [8] = test: Protection against 9 Gy gamma radiation-induced death in mouse assessed as increase in survival at 40 mg/kg, ip; format: functional; conditions: route intraperitoneal
Summary of the method: (§2)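 Male C57Bl/6J mice, 8–10 weeks old, given a single 40 mg kg–1 intraperitoneal dose 30 min before total-body gamma irradiation (137Cs, 4 Gy min–1) at 8 or 9 Gy. Survival followed. Ten mice per subgroup; three independent repeats.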

[9] = target: Cellular tumor antigen p53 (Homo sapiens) (UniProt P04637); test: Inhibition of p53-mediated transactivation of promoter hDM2 in human H1299 cells at 10 uM after 48 hrs by lacZ reporter assay; format: cell-based
[10] = target: Cellular tumor antigen p53 (Homo sapiens) (UniProt P04637); test: Inhibition of p53-dependent transcription of puma in UV-induced human MCF7 cells; format: cell-based
Summary of the method: (§3)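 Northern analysis of MCF7 cells, p53 wild-type and shRNA p53-knockdown. Induction by UV 8.5 J m–2 or Dox […]. RNA isolated 18 h after treatment; 10 µg hybridised with 32P-labelled full-length cDNA probes for Bax, Noxa or Puma. 18S rRNA used as loading control.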

[11] = target: Cellular tumor antigen p53 (Homo sapiens) (UniProt P04637); test: Inhibition of p53-dependent transcription of puma in human MCF7 cells; format: cell-based; summary of the method: as §3
[12] = target: Cellular tumor antigen p53 (Homo sapiens) (UniProt P04637); test: Inhibition of p53-dependent transcription of bax in UV-stimulated human […] cells; format: cell-based; summary of the method: as §3
[13] = target: Cellular tumor antigen p53 (Homo sapiens) (UniProt P04637); test: Inhibition of p53-dependent transcription of noxa in UV-induced human MCF7 cells; format: cell-based; summary of the method: as §3
[14] = target: Cellular tumor antigen p53 (Homo sapiens) (UniProt P04637); test: Inhibition of p53-dependent transcription of puma in doxorubicin-induced human U2OS cells; format: cell-based
Summary of the method: (§4)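 Northern analysis of U2OS cells, p53 wild-type and shRNA p53-knockdown. Induction by UV 8.5 J m–2 or Dox […]. RNA isolated 18 h after treatment; 10 µg hybridised with 32P-labelled full-length cDNA probes for Bax, Noxa or Puma. 18S rRNA used as loading control.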

[15] = target: Cellular tumor antigen p53 (Homo sapiens) (UniProt P04637); test: Inhibition of p53-dependent transcription of bax in human U2OS cells; format: cell-based; summary of the method: as §4
[16] = target: Cellular tumor antigen p53 (Homo sapiens) (UniProt P04637); test: Inhibition of p53-dependent transcription of noxa in human U2OS cells; format: cell-based; summary of the method: as §4
[17] = target: Cellular tumor antigen p53 (Homo sapiens) (UniProt P04637); test: Inhibition of p53-mediated transactivation of p21 in gamma-stimulated human BJ cells at 10 uM after 6 hrs; format: cell-based
Homo sapiens = species: Homo sapiens; test: Induction of p21 mRNA expression in gamma-stimulated human SK-MEL-29 cells; format: functional
Summary of the method: (§5)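 Wild-type and p53-deficient cell pairs stimulated with 5-FU ([…] as printed) or gamma irradiation (10 or 15 Gy); p21 mRNA quantified by real-time PCR; means ± s.d., n = 3.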

BJ = test: Induction of p21 mRNA expression in human BJ cells; format: functional, cell-based; summary of the method: as §5
MCF7 [18] = test: Induction of Puma gene expression in human MCF7 cells; format: functional, cell-based
Summary of the method: (§6)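 Northern blot: 10 mg RNA (so in the source) isolated 18 h after UV (8.5 J m–2) or doxorubicin (125 mg ml–1 as printed) from MCF7 or U2OS cells and p53-knockdown (lentiviral shRNA) counterparts; hybridized with 32P-labeled full-length cDNA probes for Bax, Noxa, Puma; 18S rRNA loading control.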

MCF7 [19] = test: Induction of Noxa gene expression in UV-induced human MCF7 cells; format: functional, cell-based; summary of the method: as §6
U2OS [20] = test: Induction of Puma gene expression in human U2OS cells; format: functional, cell-based; summary of the method: as §6
U2OS [21] = test: Induction of Noxa gene expression in doxorubicin-induced human U2OS cells; format: functional, cell-based; summary of the method: as §6
U2OS [22] = test: Induction of Bax gene expression in human U2OS cells; format: functional, cell-based; summary of the method: as §6
Mus musculus [23] = test: Protection against 8 Gy gamma radiation-induced death in mouse assessed as increase in survival at 40 mg/kg, ip; format: functional; conditions: route intraperitoneal; summary of the method: as §2
[24] = target: Cellular tumor antigen p53 (Homo sapiens) (UniProt P04637); test: Binding affinity to p53 transfected in human Saos-2 cells harboring pLV-53 assessed as reduction of p53 protein in mitochondria at 10 uM after 48 hrs
Summary of the method: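 Saos-2 cells infected with p53-expressing lentivirus; compound ([…] as printed) added 5 h after infection; mitochondrial and cytosolic fractions western blotted for p53 at 48 h post-infection, with mt-Hsp75 and β-actin as fraction loading controls.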

[25] = target: Cellular tumor antigen p53 (Homo sapiens) (UniProt P04637); test: Binding affinity to p53 transfected in human Saos-2 cells harboring pLV-53 assessed as cytosolic p53 concentration at 10 uM after 48 hrs; format: cell-based
Thymocyte = test: Induction of p21 mRNA expression in mouse thymocytes
[26] = target: Cellular tumor antigen p53 (Mus musculus) (UniProt P02340); test: Inhibition of p53-mediated transactivation of p21 in gamma-stimulated mouse ConA cells at 10 uM after 6 hrs
Chain of Cellular tumor antigen p53 (Mus musculus) (P02340 whole entry, looked up): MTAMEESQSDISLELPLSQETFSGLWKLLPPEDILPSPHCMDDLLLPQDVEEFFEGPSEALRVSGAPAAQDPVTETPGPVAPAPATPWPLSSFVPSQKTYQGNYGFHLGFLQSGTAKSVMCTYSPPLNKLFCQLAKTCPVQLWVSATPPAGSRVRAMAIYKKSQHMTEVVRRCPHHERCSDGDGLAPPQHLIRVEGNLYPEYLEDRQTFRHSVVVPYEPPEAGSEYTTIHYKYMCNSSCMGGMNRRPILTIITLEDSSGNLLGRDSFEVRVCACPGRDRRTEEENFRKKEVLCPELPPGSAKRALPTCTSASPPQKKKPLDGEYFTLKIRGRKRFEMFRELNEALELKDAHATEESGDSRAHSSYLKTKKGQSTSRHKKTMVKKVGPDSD

Chain of Cellular tumor antigen p53 (Homo sapiens) (P04637 whole entry, looked up): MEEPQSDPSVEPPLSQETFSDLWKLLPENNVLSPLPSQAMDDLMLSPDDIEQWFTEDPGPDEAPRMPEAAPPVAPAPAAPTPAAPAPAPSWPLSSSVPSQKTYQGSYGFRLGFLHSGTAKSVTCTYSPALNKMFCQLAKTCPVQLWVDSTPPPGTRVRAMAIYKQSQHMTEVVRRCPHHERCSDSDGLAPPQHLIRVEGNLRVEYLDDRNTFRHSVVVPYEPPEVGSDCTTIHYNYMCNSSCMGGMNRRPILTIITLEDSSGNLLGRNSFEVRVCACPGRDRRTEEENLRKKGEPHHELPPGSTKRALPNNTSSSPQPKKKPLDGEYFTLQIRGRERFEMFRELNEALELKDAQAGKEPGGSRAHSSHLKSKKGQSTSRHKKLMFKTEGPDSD

Question: Which Activity [1] does the source give for `NS(=O)(=O)C#Cc1ccccc1` here?
Answer: Its Activity is “Active”.

Question: And the Activity [2]?
Answer: Its Activity is “Active”.

Question: And the Activity [3]?
Answer: The Activity was “Active”.

Question: And the Activity [4]?
Answer: The Activity was “Active”.

Question: And the Activity [5]?
Answer: The Activity was “Active”.

Question: And the inhibition [6]?
Answer: Its inhibition is “inactive”.

Question: What about the Activity (NCI-H1299) of the same compound?
Answer: The Activity was “inactive”.

Question: And the Activity (WI-38)?
Answer: The Activity was “inactive”.

Question: And the Activity (Fibroblast)?
Answer: The Activity was “inactive”.

Question: What about the inhibition [7] of the same compound?
Answer: The inhibition was “Active”.

Question: What about the Activity (Mus musculus [8]) of the same compound?
Answer: The Activity was 50%.

Question: What about the inhibition [9] of the same compound?
Answer: Its inhibition is “inactive”.

Question: And the inhibition [10]?
Answer: The inhibition was “inactive”.

Question: And the inhibition [11]?
Answer: Its inhibition is “inactive”.

Question: And the inhibition [12]?
Answer: The inhibition was “inactive”.

Question: What about the inhibition [13] of the same compound?
Answer: The inhibition was “inactive”.

Question: And the inhibition [14]?
Answer: The inhibition was “inactive”.

Question: And the inhibition [15]?
Answer: Its inhibition is “inactive”.

Question: What about the inhibition [16] of the same compound?
Answer: The inhibition was “inactive”.

Question: What about the inhibition [17] of the same compound?
Answer: The inhibition was “inactive”.

Question: What about the Activity (Homo sapiens) of the same compound?
Answer: The Activity was “inactive”.

Question: What about the Activity (BJ) of the same compound?
Answer: The Activity was “inactive”.

Question: What about the Activity (MCF7 [18]) of the same compound?
Answer: Its Activity is “inactive”.

Question: What about the Activity (MCF7 [19]) of the same compound?
Answer: The Activity was “inactive”.

Question: And the Activity (U2OS [20])?
Answer: The Activity was “inactive”.

Question: What about the Activity (U2OS [21]) of the same compound?
Answer: Its Activity is “inactive”.

Question: What about the Activity (U2OS [22]) of the same compound?
Answer: Its Activity is “inactive”.

Question: And the Activity (Mus musculus [23])?
Answer: Its Activity is 70%.

Question: What about the Activity [24] of the same compound?
Answer: Its Activity is “Active”.

Question: What about the Activity [25] of the same compound?
Answer: The Activity was “inactive”.

Question: What about the Activity (Thymocyte) of the same compound?
Answer: Its Activity is “inactive”.

Question: What about the inhibition [26] of the same compound?
Answer: The inhibition was “inactive”.
